Measurements from different studies.
Compare with care: the assays were run in different laboratories.
CA1: Carbonic anhydrase 1 (CA1, Homo sapiens, UniProt P00915)
ADRA2A: Alpha-2A adrenergic receptor (ADRA2A, Homo sapiens, UniProt P08913)
CA2: Carbonic anhydrase 2 (CA2, Homo sapiens, UniProt P00918)

O=C(NCc1cn(-c2ccccc2)nn1)c1ccc(=O)oc1  Ki (CA1; enzyme activity; inhibitor; stopped-flow): > 100000 nM
Nc1ccc(S(=O)(=O)c2ccc(N)cc2)cc1  Ki (CA1; enzyme activity; inhibitor): 11600 nM
Cc1cc(Oc2ncccc2CN2CCN(c3cccc(Cl)c3)CC2)ccc1-c1c(C)c(=O)[nH]c(=O)n1C  Ki (ADRA2A; ligand displacement; radioligand): 161 nM
COc1ccc(-n2cc(COC(=O)c3ccc(=O)oc3)nn2)cc1  Ki (CA1; enzyme activity; inhibitor; stopped-flow): > 100000 nM
Cc1cc(Oc2ncccc2CN2CCN(c3ccccc3C(F)(F)F)CC2)ccc1-c1c(C)c(=O)[nH]c(=O)n1C  Ki (ADRA2A; ligand displacement; radioligand): 175 nM
OC1CCN(c2ccc(/C=N/NC(=S)Nc3cccc(Cl)c3Cl)cc2)CC1  Ki (CA2; enzyme activity; inhibitor): 271 nM
Cc1cc(Oc2ncccc2CN2CCN(c3cccc(C)c3C)CC2)ccc1-c1c(C)c(=O)[nH]c(=O)n1C  Ki (ADRA2A; ligand displacement; radioligand): 41.9 nM
Cc1cccc(CC(=O)Nc2nnc(S(N)(=O)=O)s2)c1  Ki (CA1; enzyme activity; inhibitor; stopped-flow): 42.4 nM
COc1ccc(N2CCN(Cc3cccnc3Oc3ccc(-c4c(C)c(=O)[nH]c(=O)n4C)c(C)c3)CC2)cc1  Ki (ADRA2A; ligand displacement; radioligand): 1320 nM
C[C@H]1c2cccc(O)c2C(=O)C2=C(O)[C@]3(O)C(=O)C(C(N)=O)=C(O)[C@@H](N(C)C)[C@@H]3[C@@H](O)[C@@H]21  Ki (CA1; enzyme activity; inhibitor): 8510 nM
Cc1cc(Oc2ncccc2CN2CCN(c3ccccn3)CC2)ccc1-c1c(C)c(=O)[nH]c(=O)n1C  Ki (ADRA2A; ligand displacement; radioligand): 123 nM
O=C(O)COCCN1CCN(C(c2ccccc2)c2ccc(Cl)cc2)CC1 (stereo not drawn)  Ki (CA1; enzyme activity; inhibitor): 9900 nM
Cc1cc(Oc2ncccc2CN2CCN(c3ccc(F)c(F)c3)CC2)ccc1-c1c(C)c(=O)[nH]c(=O)n1C  Ki (ADRA2A; ligand displacement; radioligand): 418 nM
NS(=O)(=O)c1cnc(NC(=O)CC2CCCCC2)s1  Ki (CA1; enzyme activity; inhibitor; stopped-flow): 1580 nM
Cc1cc(Oc2ncccc2CN2CCN(c3ccc(Cl)cc3)CC2)ccc1-c1c(C)c(=O)[nH]c(=O)n1C  Ki (ADRA2A; ligand displacement; radioligand): 576 nM
O=C(NCc1cn(-c2ccc([N+](=O)[O-])cc2)nn1)c1ccc(=O)oc1  Ki (CA1; enzyme activity; inhibitor; stopped-flow): > 100000 nM
NS(=O)(=O)c1nnc(NC(=O)C2CCC3(CCCCC3)C2)s1 (stereo not drawn)  Ki (CA2; enzyme activity; inhibitor; stopped-flow): 40.1 nM
Cc1cc(Oc2ncccc2CN2CCN(c3ccccc3[N+](=O)[O-])CC2)ccc1-c1c(C)c(=O)[nH]c(=O)n1C  Ki (ADRA2A; ligand displacement; radioligand): 146 nM
Cc1ccc(CCC(=O)Nc2nnc(S(N)(=O)=O)s2)cc1  Ki (CA2; enzyme activity; inhibitor; stopped-flow): 11.8 nM
CCOC(=O)N1CCC(=C2c3ccc(Cl)cc3CCc3cccnc32)CC1  Ki (CA1; enzyme activity; inhibitor): 8090 nM
CC(C(=O)Nc1nnc(S(N)(=O)=O)s1)C1CCCCC1 (stereo not drawn)  Ki (CA2; enzyme activity; inhibitor; stopped-flow): 18.3 nM
C#CCOC(=O)c1ccc(=O)oc1  Ki (CA1; enzyme activity; inhibitor; stopped-flow): > 100000 nM
CC1=C(/C=C/C(C)=C/C=C/C(C)=C\C(=O)O)C(C)(C)CCC1  Ki (CA2; enzyme activity; inhibitor; absorbance): 6900 nM
COc1ccc(-n2cc(CNC(=O)c3ccc(=O)oc3)nn2)cc1  Ki (CA1; enzyme activity; inhibitor; stopped-flow): > 100000 nM
CC(C)(C(=O)O)c1ccc(C(O)CCCN2CCC(C(O)(c3ccccc3)c3ccccc3)CC2)cc1 (stereo not drawn)  Ki (CA1; enzyme activity; inhibitor): 13100 nM
O=C(Oc1ccc(Br)cc1)c1ccc(=O)oc1  Ki (CA1; enzyme activity; inhibitor; stopped-flow): > 100000 nM
CCOCCn1c(C2CCN(CCc3ccc(C(C)(C)C(=O)O)cc3)CC2)nc2ccccc21  Ki (CA1; enzyme activity; inhibitor): 9530 nM
